Published values of several laboratories.
Compare with care: the assays were run in different laboratories.
Target: Tyrosine-protein kinase SYK (SYK, Homo sapiens, UniProt P43405)

SMILES	test	setting	endpoint	result
C1=C/COCc2cc(ccc2OCCN2CCCC2)Nc2nccc(n2)-c2cccc(c2)COC/1	cell-free assay	0.1 µM	remaining signal	87%
CO[C@@H]1[C@H](N(C)C(=O)c2ccccc2)C[C@H]2O[C@]1(C)n1c3ccccc3c3c4c(c5c6ccccc6n2c5c31)C(=O)NC4	enzyme activity, inhibitor	1 µM	inhibition	96%
C[C@H]1CC[C@H](n2c3cnccc3c3cnc(Nc4ccc5c(n4)CCN(C(=O)CO)C5)nc32)CC1	cell-free assay, competition with immobilised ligand	1 µM	remaining binding	100%
CCCCC(=O)Nc1ccc(-c2ccc3ncn(CCC)c(=O)c3c2)cn1	binding, competition with immobilised ligand	0.5 µM	remaining binding	90%
CC(C)S(=O)(=O)c1ccc2nccc(Nc3ccc4sc(C5CCCC5)nc4c3)c2c1	enzyme activity, inhibitor	1 µM	activity vs control	104%
COc1ccc2oc(-c3ccc4nc(N)oc4c3)c/c(=N\c3ccccc3NC(=O)CCN)c2c1	binding	1 µM	remaining binding	96%
CC#CC(=O)N1CCC[C@H]1c1nc(-c2ccc(C(=O)Nc3ccccn3)cc2)c2c(N)nccn12	enzyme activity, inhibitor	1 µM	inhibition	0%
Cc1ccc(NC(=O)c2ccnc(C(F)(F)F)c2)cc1-c1cc(OCCO)nc(N2CCOCC2)c1	binding, competition with immobilised ligand	1 µM	remaining binding	100%
